Results on 1 compound are retold here after ChEMBL document CHEMBL4325827, “Bifidenone: Structure-Activity Relationship and Advanced Preclinical Candidate” (J Med Chem, 2018).

Calls of active or inactive are those of the source. The calls are words filed in the database; no cut-off is given here.

The test system of data set [1] is NCI/ADR-RES. The data set can be described thus: Antiproliferative activity against taxane-resistant human NCI/ADR-RES cells after 72 hrs by CellTiter 96 aqueous nonradioactive cell proliferation assay. The data set is classed as functional, cell-based. Put shortly: (§1)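 Antiproliferation in cultured tumour cells, at least 3 replicate wells per concentration per experiment. NCI-H460 came from ATCC. M14, NCI/ADR-RES, OVCAR-4, HCT-15, ACHN and SF-295 came from the National Cancer Institute. IC50 reported from single experiments where no SD is given.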

Data set [2] is described as follows: Toxicity in Crl:NU(NCr)-Foxn1 nu mouse xenografted with human LOX-IMVI cells assessed as maximum body weight loss at 30 mg/kg, ip qd administered for 7 consecutive days measured after 6 days post dose relative to control. The class given is organism-based. To be noted: in vivo, 144 h. The gist of the method:
(§2)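 Female athymic nude mice bearing subcutaneous xenografts, started from cultured cells (NCI-H460, Calu-6, NCI-H69, LOX-IMVI) or from serially passaged tumour fragments (NCI-H522). Mice were grouped into vehicle and treatment arms at tumour volumes of about 75-200 mm3. Dosing was ip at 5-10 mL/kg in 22% ethanol, 38% PEG400, 40% 20 mM Na citrate pH 5.0. Caliper volumes were taken as (length × width2)/2. Treated and control delta weights were median tumour weight minus staging-day median.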

The nature of data set [3]: Toxicity in Crl:NU(NCr)-Foxn1 nu mouse xenografted with human LOX-IMVI cells assessed as maximum body weight loss at 30 mg/kg, ip qd administered for 7 consecutive days measured after 5 days post dose relative to control. The data set is classed as organism-based. To be noted: in vivo, 120 h. Put shortly:
as §2

The test system of data set [4] is LOX IMVI. The data set can be described thus: Antitumor activity against human LOXIMVI cells xenografted in Crl:NU(NCr)-Foxn1 nu mouse assessed as tumor growth inhibition at 30 mg/kg, ip qd relative to control. To be noted: read-out: TGI. In general terms: A xenograft is tissue or cells of one species grown in another, often human tumour cells in immunodeficient mice.

Data set [5] relates to Calu-6. Briefly: Antitumor activity against human Calu6 cells xenografted in Crl:NU(NCr)-Foxn1 nu mouse assessed as tumor growth inhibition at 60 mg/kg, ip qd administered for 3 consecutive days followed by 2 days of rest for 4 cycles relative to control. The data set is classed as functional. To be noted: Calu-6, ip, 48 h, read-out: TGI. The gist of the method:
as §2

Data set [6] relates to NCI-H460. The data set can be described thus: Antitumor activity against human NCI-H460 cells xenografted in Crl:NU(NCr)-Foxn1 nu mouse assessed as tumor growth inhibition at 60 mg/kg, ip qd administered for 3 consecutive days followed by 2 days of rest for 3 cycles relative to control. The class given is functional. To be noted: 48 h, read-out: TGI. The gist of the method:
as §2

Data set [7] can be described thus: Toxicity in Crl:NU(NCr)-Foxn1 nu mouse xenografted with human Calu6 cells assessed as maximum body weight loss at 60 mg/kg, ip qd administered for 3 consecutive days followed by 2 days of rest for 4 cycles measured after 2 days post dose relative to control. To be noted: in vivo, 48 h. The data set is classed as organism-based. The gist of the method:
as §2

Data set [8] concerns ACHN. The data set can be described thus: Antiproliferative activity against taxane-resistant human ACHN cells after 72 hrs by CellTiter 96 aqueous nonradioactive cell proliferation assay. The data set is classed as functional, cell-based. The gist of the method:
as §1

Data set [9] in a line: Drug uptake in tumor of human NCI-H460 cells xenografted in Crl:NU(NCr)-Foxn1 nu mouse at 40 mg/kg, ip measured at 3 hrs post injection by LC-MS analysis. To be noted: in vivo. The data set is classed as ADME, organism-based, Neoplasm. The gist of the method: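 Male Nu/Nu mice, some bearing NCI-H460 or LOX-IMVI xenografts, given a single ip dose at 3 mL/kg. Organic vehicle components were dissolved first, with the aqueous part added gradually. Mice were euthanized at 1 h or 3 h. Cardiac blood was taken into NaEDTA/NaF plasma separator tubes. Quantification used loratadine internal standard against a spiked blank-plasma curve. Tumours were run as duplicate ~200 mg samples homogenized in 3% SDS and extracted twice with ethyl acetate, assuming 1 g tissue = 1 mL.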

Data set [10] can be described thus: Toxicity in Crl:NU(NCr)-Foxn1 nu mouse xenografted with human Calu6 cells assessed as maximum body weight loss at 50 mg/kg, ip qd administered for 3 consecutive days followed by 2 days of rest for 4 cycles measured after 17 days post dose relative to control. To be noted: in vivo, 408 h. The class given is organism-based. Put shortly:
as §2

Data set [11] can be described thus: Toxicity in Crl:NU(NCr)-Foxn1 nu mouse xenografted with human NCI-H460 cells assessed as mortality at 60 mg/kg, ip qd administered for 3 consecutive days followed by 2 days of rest for 3 cycles. The data set is classed as organism-based. To be noted: in vivo, 48 h. The gist of the method:
(§3)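 Female athymic nude mice bearing subcutaneous xenografts started from cultured human tumor cells. Mice were split into vehicle and treatment groups once tumors reached about 75-200 mm3. Dosing was ip at 5-10 mL/kg in 22% ethanol, 38% PEG400, 40% 20 mM Na citrate pH 5.0. Deaths per group were recorded alongside maximum mean bodyweight loss.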

Data set [12] relates to NCI-H69. Briefly: Antitumor activity against human NCI-H69 cells xenografted in Crl:NU(NCr)-Foxn1 nu mouse assessed as tumor growth inhibition at 60 mg/kg, ip dosed on day 1 followed by 4 days rest and subsequently dosed at 60 mg/kg, ip qd administered for 3 consecutive days followed by 2 days of rest for 2 cycles relative to control. The class given is functional. To be noted: read-out: TGI. The gist of the method: as §2

The subject of data set [13] is EKVX. Briefly: Potency index, ratio of paclitaxel IC50 to compound IC50 for taxane-resistant human EKVX cells after 72 hrs by CellTiter 96 aqueous nonradioactive cell proliferation assay. The data set is classed as functional.
Data set [14] has as its target Tubulin (Sus scrofa) (UniProt P02554+P02550). The data set can be described thus: Inhibition of pig tubulin polymerization at 10 uM measured at 1 min intervals for 60 mins. The data set is classed as protein assay. The gist of the method: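 Polymerization assay using porcine tubulin.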
Data set [15] concerns NCI-H460. The data set can be described thus: Antitumor activity against human NCI-H460 cells xenografted in Crl:NU(NCr)-Foxn1 nu mouse assessed as tumor growth inhibition at 40 mg/kg, ip qd administered for 3 consecutive days followed by 2 days of rest for 3 cycles relative to control. The class given is functional. To be noted: 48 h, read-out: TGI. The gist of the method:
as §2

Data set [16] in a line: Toxicity in Crl:NU(NCr)-Foxn1 nu mouse xenografted with human NCI-H69 cells assessed as maximum body weight loss at 70 mg/kg, ip dosed on day 1 followed by 4 days rest and subsequently dosed at 70 mg/kg, ip qd administered for 3 consecutive days followed by 2 days of rest for 2 cycles measured after 3 days post dose relative to control. To be noted: in vivo, 72 h. The data set is classed as organism-based. The gist of the method: as §2

A short description of data set [17]: Toxicity in Crl:NU(NCr)-Foxn1 nu mouse xenografted with human NCI-H460 cells assessed as maximum body weight loss at 60 mg/kg, ip qd administered for 3 consecutive days followed by 2 days of rest for 3 cycles measured after 8 days post dose relative to control. The data set is classed as organism-based. To be noted: in vivo, 192 h. The gist of the method:
as §2

The nature of data set [18]: Toxicity in Crl:NU(NCr)-Foxn1 nu mouse xenografted with human Calu6 cells assessed as mortality at 60 mg/kg, ip qd administered for 3 consecutive days followed by 2 days of rest for 4 cycles. The class given is organism-based. To be noted: in vivo, 48 h. Put shortly: as §3
A short description of data set [19]: Toxicity in Crl:NU(NCr)-Foxn1 nu mouse xenografted with human NCI-H69 cells assessed as mortality at 70 mg/kg, ip dosed on day 1 followed by 4 days rest and subsequently dosed at 70 mg/kg, ip qd administered for 3 consecutive days followed by 2 days of rest for 2 cycles. The class given is organism-based. To be noted: in vivo. The gist of the method: as §3

Data set [20] is described as follows: Toxicity in Crl:NU(NCr)-Foxn1 nu mouse xenografted with human […] cells assessed as maximum body weight loss at 60 mg/kg, ip qd administered for 3 consecutive days followed by 2 days of rest for 3 cycles measured after 3 days post dose relative to control. The data set is classed as organism-based. To be noted: in vivo, 72 h. Put shortly:
as §2

Sequence of Tubulin (Sus scrofa) (P02550 whole entry, looked up): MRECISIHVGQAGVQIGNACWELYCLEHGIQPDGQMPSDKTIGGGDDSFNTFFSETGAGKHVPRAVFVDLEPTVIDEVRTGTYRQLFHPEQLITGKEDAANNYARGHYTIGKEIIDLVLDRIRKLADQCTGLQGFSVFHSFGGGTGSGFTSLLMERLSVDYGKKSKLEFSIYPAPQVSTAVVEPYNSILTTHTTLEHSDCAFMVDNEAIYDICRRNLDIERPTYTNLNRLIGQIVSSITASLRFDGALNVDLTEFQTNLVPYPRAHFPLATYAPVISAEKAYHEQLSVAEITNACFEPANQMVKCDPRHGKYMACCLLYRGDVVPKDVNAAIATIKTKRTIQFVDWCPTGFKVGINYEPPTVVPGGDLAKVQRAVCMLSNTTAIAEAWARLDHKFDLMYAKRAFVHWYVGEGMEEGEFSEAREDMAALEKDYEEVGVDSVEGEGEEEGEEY
Sequence of Tubulin (Sus scrofa) (P02554 whole entry, looked up): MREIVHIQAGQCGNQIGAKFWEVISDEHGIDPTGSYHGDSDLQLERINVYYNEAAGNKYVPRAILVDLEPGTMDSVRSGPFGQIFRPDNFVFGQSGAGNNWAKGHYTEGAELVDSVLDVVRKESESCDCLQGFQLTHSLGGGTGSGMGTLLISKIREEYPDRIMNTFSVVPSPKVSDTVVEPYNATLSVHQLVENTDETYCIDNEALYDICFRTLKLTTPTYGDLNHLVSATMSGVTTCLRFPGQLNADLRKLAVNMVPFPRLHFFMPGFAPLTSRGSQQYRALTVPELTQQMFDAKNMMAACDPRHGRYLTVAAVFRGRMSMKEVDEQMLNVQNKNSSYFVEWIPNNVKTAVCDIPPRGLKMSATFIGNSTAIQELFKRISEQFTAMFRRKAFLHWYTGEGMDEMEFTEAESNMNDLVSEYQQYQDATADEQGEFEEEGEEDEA

Consider `C=CC[C@H]1C[C@]2([C@H](C)Cc3cc(O)c(OC)cc3F)OCOC2=CC1=O`, for which the IC50 was 9 nM in data set [1] and 12 nM in [8]. For the same compound, the Activity is 9% in [2]; 9% in data set [3]; 2% in [7]; 4% in [10]; “Non-Toxic” in [11]; 9% in data set [16]. Further, the Activity in [17] is given as 12%; in data set [18], “Non-Toxic”; in [19], “Non-Toxic”; in [20], 9%. In addition, the inhibition in vivo at 30 mg/kg in [4] amounted to 63%. Moreover, the values for the inhibition in vivo at 60 mg/kg in data set [5], in data set [6] and in data set [12] were 63%, 67% and 77%, respectively. For the same compound, in [9], the Drug uptake result is “Active”. Besides, the “Ratio IC50” value in [13] is recorded as 21. Besides, the inhibition result in [14] was “Active”. Further, in data set [15], the inhibition in vivo at 40 mg/kg worked out at 71%.

For orientation: IC50 means the midpoint of a concentration-inhibition curve.
